Test results published in publication PMC11319934 (PNAS Nexus, 2024).
Bridge positions count the residues as written; N and C are the ends. Square brackets hold non-standard residues; d marks the D form. Peptide text beside a SMILES is read from it. * marks the point of attachment. X1 = CN(C)c1ccc2c(-c3ccc(C(=O)*)cc3C(=O)[O-])c3ccc(=[N+](C)C)cc-3oc2c1; R5 = C=CCCC[C@@](C)(N)C(=O)O; S5 = C=CCCC[C@](C)(N)C(=O)O

Key:
[1] = target: T1, His-EIL1-FLAG (Arabidopsis thaliana, UniProt Q9SLH0); assay: Fluorescence anisotropy; assay type: binding
T1 sequence (Q9SLH0 201-501): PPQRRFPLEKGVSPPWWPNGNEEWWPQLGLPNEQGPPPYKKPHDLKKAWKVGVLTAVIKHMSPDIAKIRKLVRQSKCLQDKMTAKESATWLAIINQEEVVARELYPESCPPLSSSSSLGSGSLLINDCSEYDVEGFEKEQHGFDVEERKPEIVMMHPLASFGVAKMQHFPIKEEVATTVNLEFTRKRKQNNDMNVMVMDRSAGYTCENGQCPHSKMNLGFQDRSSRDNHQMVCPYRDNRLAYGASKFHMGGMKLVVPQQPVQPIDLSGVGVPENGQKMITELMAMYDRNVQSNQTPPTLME
How it was run: (§1)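 FA titration at 25°C in 20 mM Tris-HCl pH 8.0, 200 mM NaCl, 10% glycerol, 10% cOmplete EDTA-free, with 2-mercaptoethanol (EIN3/EIL1 family). Protein added dropwise to 100 nM TMR-labelled peptide; His-EIN3-FLAG titrated 0–2 µM. Anisotropy read at ex/em 543/573.5 nm. Each point is the average of three independent measurements. Apparent Kd obtained by nonlinear curve fitting.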

[2] = target: T2, His-MYC3-FLAG (His6-SUMO-MYC3(44–238)-FLAG) (Arabidopsis thaliana, UniProt Q9FIP9); assay: Fluorescence anisotropy; assay type: binding; settings: for fold lower Kd with His-MYC3-FLAG than that of 1: ratio of Kd of 1 to Kd of the peptide
T2 sequence (Q9FIP9 44-238): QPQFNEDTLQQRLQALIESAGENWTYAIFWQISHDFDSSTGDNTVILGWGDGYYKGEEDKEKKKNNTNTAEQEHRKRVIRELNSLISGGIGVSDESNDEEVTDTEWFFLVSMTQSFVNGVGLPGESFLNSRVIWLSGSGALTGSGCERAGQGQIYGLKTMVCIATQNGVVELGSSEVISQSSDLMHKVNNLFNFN

[3] = target: T3, His-EIN3-FLAG (His6-SUMO-EIN3(200–500)-FLAG) (Arabidopsis thaliana, UniProt O24606); assay: Fluorescence anisotropy; assay type: binding
T3 sequence (O24606 200-500): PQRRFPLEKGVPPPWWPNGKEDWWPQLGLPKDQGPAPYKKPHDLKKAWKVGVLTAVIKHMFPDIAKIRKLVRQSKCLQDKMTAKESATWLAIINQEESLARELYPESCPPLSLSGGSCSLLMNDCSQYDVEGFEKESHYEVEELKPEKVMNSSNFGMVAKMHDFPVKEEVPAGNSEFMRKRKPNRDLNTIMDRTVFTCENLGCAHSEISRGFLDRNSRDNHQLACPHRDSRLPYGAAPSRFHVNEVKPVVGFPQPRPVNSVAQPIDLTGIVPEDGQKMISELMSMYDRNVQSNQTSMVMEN
How it was run: as §1

[4] = tested on: M. polymorpha gemmalings (Tak-1); assay: Growth; assay type: in vivo, Marchantia polymorpha; settings: Tak-1 gemmalings on 1/2 B5 medium, OPDA 50 µM, n = 24
How it was run: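 Tak-1 gemmalings grown 2 weeks on half-strength Gamborg's B5 with 1% agar, containing OPDA (50 µM) ± test compound (10 µM). Continuous light 50–60 µmol m-2 s-1, 22°C. Plant area measured in mm2 (n = 24). Experiment repeated three times; one-way ANOVA/Tukey's HSD, P < 0.01.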

[5] = tested on: A. thaliana seedlings (Col-0); assay: Root growth of A. thaliana seedlings with MeJA; assay type: in vivo, Arabidopsis thaliana; settings: 7-day-old Col-0 seedlings, MeJA 50 µM on 1/2 MS, n = 15
How it was run: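 Surface-sterilized Col-0 seeds stratified 2–3 days at 4°C. Grown on half-strength MS plates (2% sucrose, 0.4% gellan gum) with MeJA (50 µM) ± test compound (10 µM), under 16 h light (75 µmol m-2 s-1)/8 h dark at 22°C. Whole-seedling root length measured (n = 15). Repeated three times; one-way ANOVA/Tukey's HSD, P < 0.01.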

| SMILES | Kd [2] [nM] | Kd [3] [nM] | fold lower Kd with His-MYC3-FLAG than that of 1 [2] [fold] | other results |
| --- | --- | --- | --- | --- |
| CC[C@H](C)[C@H](NC(=O)[C@H](C)NC(=O)CNC(=O)[C@H](CCC(N)=O)NC(=O)[C@@H](NC(=O)[C@H](CC(=O)O)NC(=O)[C@H](CCCNC(=N)N)NC(=O)[C@H](Cc1ccccc1)NC(=O)[C@H](CO)NC(=O)[C@H](CCCNC(=N)N)NC(=O)[C@H](CCCNC(=N)N)NC(=O)[C@H](CCCNC(=N)N)NC(=O)[C@H](CC(=O)O)NC(=O)[C@H](CC(C)C)NC(=O)[C@H](Cc1ccccc1)NC(=O)[C@H](CCCCN)NC(=O)[C@H](CCC(N)=O)NC(=O)[C@H](Cc1ccccc1)NC(=O)c1ccc(-c2c3ccc(=[N+](C)C)cc-3oc3cc(N(C)C)ccc23)c(C(=O)[O-])c1)[C@@H](C)CC)C(=O)N[C@@H](CO)C(=O)N[C@@H](CCCCN)C(=O)N[C@H](C(=O)N[C@@H](CC(=O)O)C(=O)N1CCC[C@H]1C(=O)N[C@@H](CCC(=O)O)C(=O)N[C@H](C(=O)N[C@H](C(=O)N[C@@H](CCCCN)C(=O)N[C@@H](CO)C(=O)N[C@@H](CC(C)C)C(=O)N[C@@H](CC(C)C)C(=O)N[C@@H](C)C(=O)N[C@@H](CO)C(=O)N[C@H](C(=O)O)[C@@H](C)O)[C@@H](C)CC)[C@@H](C)CC)[C@@H](C)CC [compound 1] (X1-FQKFLDRRRSFRDIQGAISKIDPEIIKSLLAST-OH) | 210 |  |  | Kd [1]: 440 nM |
| CC[C@H](C)[C@H](NC(=O)[C@H](C)NC(=O)CNC(=O)[C@H](CCC(N)=O)NC(=O)[C@@H](NC(=O)[C@H](CC(=O)O)NC(=O)[C@H](CCCNC(=N)N)NC(=O)[C@H](Cc1ccccc1)NC(=O)[C@H](CO)NC(=O)[C@H](CCCNC(=N)N)NC(=O)[C@H](CCCNC(=N)N)NC(=O)[C@H](CCCNC(=N)N)NC(=O)[C@H](CC(=O)O)NC(=O)[C@H](CC(C)C)NC(=O)[C@H](Cc1ccccc1)NC(=O)[C@H](CCCCN)NC(=O)[C@H](CCC(N)=O)NC(=O)[C@H](Cc1ccccc1)NC(=O)c1ccc(-c2c3ccc(=[N+](C)C)cc-3oc3cc(N(C)C)ccc23)c(C(=O)[O-])c1)[C@@H](C)CC)C(=O)N[C@@H](CO)C(=O)N[C@@H](CCCCN)C(=O)N[C@H](C(=O)N[C@@H](CC(=O)O)C(=O)N1CCC[C@H]1C(=O)N[C@@H](CCC(=O)O)C(=O)N[C@]1(C)CCCC=CCCC[C@@](C)(C(=O)N[C@@H](CC(C)C)C(=O)N[C@@H](CC(C)C)C(=O)N[C@@H](C)C(=O)N[C@@H](CO)C(=O)N[C@H](C(=O)O)[C@@H](C)O)NC(=O)[C@H](CCCCN)NC(=O)[C@H]([C@@H](C)CC)NC1=O)[C@@H](C)CC [compound 3] (X1-FQKFLDRRRSFRDIQGAISKIDPE[R5]IK[S5]LLAST-OH; staple 25-28) | 310 | 600 | 0.67 |  |
| CC[C@H](C)[C@H](NC(=O)[C@H](CCCCN)NC(=O)[C@H](CO)NC(=O)[C@@H](NC(=O)[C@]1(C)CCCC=CCCC[C@](C)(NC(=O)[C@H](CCCNC(=N)N)NC(=O)[C@H](Cc2ccccc2)NC(=O)[C@H](CO)NC(=O)[C@H](CCCNC(=N)N)NC(=O)[C@H](CCCNC(=N)N)NC(=O)[C@H](CCCNC(=N)N)NC(=O)[C@H](CC(=O)O)NC(=O)[C@H](CC(C)C)NC(=O)[C@H](Cc2ccccc2)NC(=O)[C@H](CCCCN)NC(=O)[C@H](CCC(N)=O)NC(=O)[C@H](Cc2ccccc2)NC(=O)c2ccc(-c3c4ccc(=[N+](C)C)cc-4oc4cc(N(C)C)ccc34)c(C(=O)[O-])c2)C(=O)N[C@@H]([C@@H](C)CC)C(=O)N[C@@H](CCC(N)=O)C(=O)NCC(=O)N1)[C@@H](C)CC)C(=O)N[C@@H](CC(=O)O)C(=O)N1CCC[C@H]1C(=O)N[C@@H](CCC(=O)O)C(=O)N[C@H](C(=O)N[C@H](C(=O)N[C@@H](CCCCN)C(=O)N[C@@H](CO)C(=O)N[C@@H](CC(C)C)C(=O)N[C@@H](CC(C)C)C(=O)N[C@@H](C)C(=O)N[C@@H](CO)C(=O)N[C@H](C(=O)O)[C@@H](C)O)[C@@H](C)CC)[C@@H](C)CC [compound 2] (X1-FQKFLDRRRSFR[S5]IQG[S5]ISKIDPEIIKSLLAST-OH; staple 13-17) | 61 | 290 | 7 |  |
| CC/C=C\C[C@@H]1C(=O)C=C[C@@H]1CCCCCCCC(=O)O [OPDA, reference compound] |  |  |  | plant growth (plant area) [4]: inhibited plant growth |
| CC/C=C\CC1C(=O)CCC1CC(=O)OC (stereo not shown) [MeJA, methyl jasmonate, reference compound] |  |  |  | root growth of seedlings [5]: severe root growth inhibition |
